Source: PubChem
hERG rescue – compounds protecting human hERG from proarrhythmic drug block; activation (rescue from dofetilide block), less the hit threshold, % at 10 µM; CHO-hERG, FluxOR thallium flux, dofetilide IC70 present; AID 1511; 0.51% of 310,000 active; Q12809;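 active means activation above the mean of controls blocked by dofetilide plus 5 SD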;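 further: thallium influx through hERG after potassium depolarization seen as dye fluorescence rise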
KCNK3 inh – human KCNK3 channel inhibition, primary screen; 0.84% of 340,000 active; AID 602410; O14649; CHO-KCNK3 thallium flux, FluxOR fluorescence; active compounds read low; B-score at 10 µM;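 active means B-score under library mean minus 4 SD, starting fluorescence ratio at most library mean plus 5 SD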;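 further: more negative B-score means stronger inhibition of thallium flux through KCNK3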
Target sequence (O14649 whole entry, looked up): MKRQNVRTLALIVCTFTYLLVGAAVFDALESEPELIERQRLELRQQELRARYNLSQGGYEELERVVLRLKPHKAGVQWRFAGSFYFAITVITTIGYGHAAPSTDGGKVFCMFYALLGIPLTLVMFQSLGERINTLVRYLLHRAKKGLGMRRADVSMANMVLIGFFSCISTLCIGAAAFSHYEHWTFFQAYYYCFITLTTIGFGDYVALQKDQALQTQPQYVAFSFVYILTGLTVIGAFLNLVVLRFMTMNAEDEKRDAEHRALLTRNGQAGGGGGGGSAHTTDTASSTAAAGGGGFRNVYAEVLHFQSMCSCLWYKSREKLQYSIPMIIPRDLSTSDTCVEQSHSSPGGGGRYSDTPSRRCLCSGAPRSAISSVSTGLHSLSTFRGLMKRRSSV
KCNK9 inh – human KCNK9 channel inhibition; HEK293 KCNK9, FluxOR thallium flux fluorescence; active compounds read low; B-score at 10 µM; 1.2% of 310,000 active; Q9NPC2;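 active means ratio B-score over 3 SD below the library mean, with starting fluorescence within 5 SD of its mean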;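 further: negative B-score means less thallium flux so channel inhibition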
PHOSPHO1 block – inhibitors of human PHOSPHO1 phosphatase; recombinant PHOSPHO1, absorbance phosphatase assay; inhibition, % at 13.3 µM; 1.1% of 290,000 active; AID 1565; in the data active means inhibition above about 60%
Target sequence (Q8TCT1 whole entry, looked up): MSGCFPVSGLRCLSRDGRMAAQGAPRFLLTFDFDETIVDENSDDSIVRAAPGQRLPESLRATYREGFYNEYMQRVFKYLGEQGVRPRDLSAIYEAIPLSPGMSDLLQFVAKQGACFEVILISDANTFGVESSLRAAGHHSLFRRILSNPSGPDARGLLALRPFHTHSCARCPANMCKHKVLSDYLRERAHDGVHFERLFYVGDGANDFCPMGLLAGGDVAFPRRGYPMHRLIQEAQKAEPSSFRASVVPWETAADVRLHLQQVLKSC
KCNQ1 pot – potentiates or activates the human KCNQ1 potassium channel; CHO-K1 KCNQ1, thallium flux FluxOR fluorescence; active compounds read high; B-score at 10 µM; 0.35% of 310,000 active;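 active means fluorescence ratio B-score, a plate-corrected score, at least three library SD, with initial intensity B-score within 5 SD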
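System: CHO-K1 cells stably expressing KCNQ1 / Medium: assay buffer for compound exposure, DMSO matched across wells / Reagent: thallium- and potassium-containing depolarizing buffer / Compound: one concentration, matched DMSO / Incubation: 20 min compound pretreatment at room temperature / Measured by: kinetic FluxOR fluorescence, 10 s baseline plus 110 s post-stimulus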
KCNQ1 inh – inhibitors of human KCNQ1 potassium channel; 1.3% of 310,000 active; B-score at 10 µM; P51787; CHO-K1 KCNQ1, FluxOR thallium flux fluorescence; active compounds read high; AID 2642;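 active means compounds whose thallium flux B-score, printed positive for inhibition, exceeds three library SD while starting fluorescence stays within three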;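 further: channel opened by potassium depolarization with thallium stimulus after 20 min compound exposure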
KCNQ1 inh valid – human KCNQ1 channel inhibition, validation assay | 93% of 1,600 active | inhibition, % at 10 µM | shares compounds with KCNQ1 inh | KCNQ1 cell line, FluxOR thallium flux fluorescence | AID 588353;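 active means primary screen active, with duplicate mean exceeding buffer control mean plus 3 SD of buffer wells, cut at about 28% in these data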;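 further: 0% = buffer control ratio and 100% = XE991 inhibitor control ratio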
CHO Tl flux – KCNQ1 inhibitor counter-screen hit in parental CHO cells | shares compounds with KCNQ1 inh | parental CHO-K1, FluxOR thallium flux fluorescence ratio; active compounds read low; zero means no signal rise above baseline | fluorescence ratio (Tl flux) at 10 µM | 21% of 1,600 active;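 active means mean of duplicate thallium-flux fluorescence ratios in parental host cells more than 5 SD below the buffer control mean, cut at about 0.38 in these data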;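 further: ratio is peak minus minimum fluorescence divided by baseline fluorescence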
KCNQ1 APC inh – blocks human KCNQ1 current in automated patch clamp; 20% of 490 active; AID 624120; calls only at 10 µM; KCNQ1-CHO cells; shares compounds with KCNQ1 inh;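 active means KCNQ1 current drop exceeding 3 SD of negative control wells, seen in both duplicate runs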;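 further: steady state current during a 2 s step from -80 to +40 mV; negative values mean current inhibition and positive values mean potentiation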
KCNQ2 spec – KCNQ1 inhibitor that also blocks rat KCNQ2 channel; inhibition, % at 10 µM; shares compounds with KCNQ1 inh; KCNQ2 cells, FluxOR thallium flux fluorescence; AID 651746; 71% of 1,600 active;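 active means mean percent inhibition of the KCNQ2 thallium signal more than 5 SD above the buffer-only control wells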;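 further: KCNQ2 expressed in CHO cells; 0% = buffer control wells and 100% = XE-991 inhibitor control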
KCNQ1 KCNE1 spec – KCNQ1 inhibitor that also blocks human KCNQ1/KCNE1 channel | KCNQ1/KCNE1 cells, FluxOR thallium flux fluorescence | AID 652147 | inhibition, % at 10 µM | 77% of 1,600 active | shares compounds with KCNQ1 inh;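 active means mean percent inhibition of duplicate wells above the buffer-only control mean plus 3 SD of those controls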;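 further: 0% = buffer only wells and 100% = XE-991 inhibitor control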
Starred values were filed as active, the others as inactive; i = inactive; x = no result given; + = active, no number. Most compounds without a hit are left out; they make up all but 4% or so of the library.

SMILES	hERG rescue	KCNK3 inh	KCNK9 inh	PHOSPHO1 block	KCNQ1 pot	KCNQ1 inh	KCNQ1 inh valid	CHO Tl flux	KCNQ1 APC inh	KCNQ2 spec	KCNQ1 KCNE1 spec
O=C(c1ccc(NC(=S)Nc2ccc(Cl)c(Cl)c2)cc1)N1CCCC1	-15.2	i	i	18.2	i	9*	36.0*	0.499	x	i	i
CSc1nc(Nc2ccc(Cl)cc2)c(C#N)c(=O)[nH]1	-2.5	i	i	-11.0	i	i	x	x	x	x	x
O=S(=O)(NCCC1=CCCCC1)c1ccc(Br)cc1	-14.3	i	i	27.4	i	7*	99.0*	0.447	+	106.3%*	150.5%*
Cc1ccc(NC(=O)CSc2nc3nc(C)c(Br)cc3[nH]2)cc1F	-6.0	i	i	19.9	i	i	x	x	x	x	x
Cc1cc(N2CCC(C)CC2)nc(NCc2ccccc2)n1	-23.6	i	i	-1.0	i	7*	46.0*	0.492	x	i	i
CCCN(CCC)CC(O)Cn1c2ccccc2c2ccccc21 (stereo unspecified)	-8.0	i	i	1.4	i	i	x	x	x	x	x
Cc1cccc(C)c1OCc1nnc(NC(=O)CSc2ccc(Cl)cc2)s1	-8.8	i	i	-18.0	i	i	x	x	x	x	x
Fc1ccc(C(c2nnnn2Cc2ccccc2)N2CCSCC2)cc1 (stereo unspecified)	-3.6	i	i	0.6	i	i	x	x	x	x	x
Clc1ccc(OCCN2CCN(c3ncnc4sccc34)CC2)cc1	-32.8	i	i	13.2	i	12*	156.5*	0.377*	x	104.0%*	137.5%*
Cc1ccc(OCCN2CCN(c3ncnc4sc(C)c(C)c34)CC2)cc1	-19.1	-10.6*	i	2.1	i	11*	125.5*	0.371*	x	139.7%*	107.5%*
CCN1C(=O)c2cccc3c(N)ccc(c23)C1=O	-42.1	i	i	9.4	i	24*	+	0.0105*	x	i	i
CCC(C(=O)OCC(=O)Nc1cc(Cl)cc(Cl)c1)c1ccccc1 (stereo unspecified)	-3.4	i	i	-6.7	i	11*	114.5*	0.341*	x	113.7%*	52.5%*
O=C(NCC1CCCCC1)c1cccc([N+](=O)[O-])c1	-6.6	i	i	34.8	i	i	x	x	x	x	x
CC1(C)Cc2c(C#N)c(SCCOc3ccccc3)nc(N3CCOCC3)c2CO1	-21.2	-9.39*	i	17.4	i	7*	83.5*	0.449	x	65.3%*	164.5%*
Cc1nccc(-c2cccc(NC(=O)Nc3ccc(Cl)cc3)c2)n1	-9.4	i	i	39.9	i	8*	92.5*	0.517	i	67.0%*	72.5%*
Cc1ccc(C(C)(O)CS(=O)(=O)Cc2ccccc2)cc1 (stereo unspecified)	-2.4	i	i	-29.0	i	i	x	x	x	x	x
NCCOc1ccc(C23CC4CC(CC(C4)C2)C3)cc1	-21.6	i	i	44.0	i	7*	147.0*	0.642	+	i	i
CN(CCOc1ccccc1)CC(=O)Nc1ccc([N+](=O)[O-])cc1Cl	-9.9	i	i	9.1	i	i	x	x	x	x	x
Fc1ccc2nc(N3CCCC3)sc2c1	-2.7	i	i	23.3	i	i	x	x	x	x	x
COc1ccc(CCNc2nc(C)nc3c2oc2ccccc23)cc1OC	-35.0	i	i	21.4	i	10*	119.5*	0.448	i	123.0%*	77.5%*
Cc1cccc(NC(=O)c2cc(-c3ccc(C)s3)nc3ccccc23)n1	-11.0	i	-7.25*	-18.8	i	6*	92.5*	0.432	i	97.7%*	149.0%*
O=C1N(Cc2cccc(Cl)c2)C[C@@H]2C[C@@H](c3cccn3-c3ccccn3)N3CCC[C@@]123	-10.7	i	i	-10.1	i	6*	65.0*	0.5	x	63.3%*	46.5%*
CCn1c2ccccc2c2cc(NC(=O)c3ccc(=O)oc3)ccc21	-16.8	i	i	18.9	i	i	x	x	x	x	x
CC(C)C(NC(=O)C(NC(=O)C1O[C@@H]2OC(C)(C)O[C@@H]2[C@H]2OC(C)(C)O[C@@H]12)C(C)C)C(=O)O (stereo partly specified)	-13.4	i	i	-24.8	i	i	x	x	x	x	x
Cc1ccsc1C(=O)NNC(=O)c1ccccc1F	x	i	x	x	x	x	x	x	x	x	x
SMILES	hERG rescue	KCNK3 inh	KCNK9 inh	PHOSPHO1 block	KCNQ1 pot	KCNQ1 inh	KCNQ1 inh valid	CHO Tl flux	KCNQ1 APC inh	KCNQ2 spec	KCNQ1 KCNE1 spec
CC1(C)Cc2c(cnn2-c2ccc(F)cc2)C(NC(=O)c2ccoc2)C1 (stereo unspecified)	-12.7	i	i	14.6	i	7*	72.5*	0.42	x	i	93.0%*
Cc1ccc(N=Nc2c(N)[nH]n3c(=O)cc(-c4ccccc4)nc23)cc1	-11.1	i	i	22.9	i	9*	46.0*	0.485	x	i	87.0%*
Oc1ccccc1N=Nc1ccccc1O	-11.9	i	i	-26.9	i	13*	61.5*	0.505	x	i	i
NNC(=O)CNS(=O)(=O)c1ccc([N+](=O)[O-])cc1	-3.4	i	i	31.7	i	i	x	x	x	x	x
NNC(=O)Cn1c(-c2nonc2N)nc2ccccc21	-12.0	i	i	19.2	i	i	x	x	x	x	x
CC(NC(=S)NC1CCC(C(C)(C)C)CC1)c1ccccc1 (stereo unspecified)	-9.5	i	i	37.7	i	9*	133.5*	0.427	i	73.7%*	105.5%*
CCCCCCCn1ccc(O)c(CC(=O)OC)c1=O	-3.0	i	i	31.7	i	i	x	x	x	x	x
Cc1ccc(Cl)cc1N1CCN(C(=O)COc2ccc3c(c2)CCC3)CC1	-5.6	i	i	9.6	i	7*	118.0*	0.421	i	121.0%*	170.0%*
Cc1c(C(=O)NCCC2=CCCCC2)sc2ncnc(N3CCCCC3C)c12 (stereo unspecified)	-16.8	i	i	31.9	i	8*	163.5*	0.327*	x	150.3%*	+
CCCCCCCCCn1ccc(=N)cc1	-18.2	i	i	41.5	i	7*	70.5*	0.486	x	70.7%*	i
CSc1ccccc1NC(=O)c1noc(C)c1[N+](=O)[O-]	-9.7	i	i	34.4	i	i	x	x	x	x	x
